A word on the AUC(0-t): it is the area under the concentration-time curve up to a stated or last time point. Low values mean low exposure, high ones high exposure. Broadly, the Cmax is the maximum level reached in the sampled fluid or tissue. By MRT is commonly meant a mean duration of stay, worked out from the concentration-time curve. A word on the Tmax: it is the time at which the peak concentration occurs. The IC50 is the midpoint of a concentration-inhibition curve.

One data set is described as follows: Pharmacokinetics in mice. It counts as in vivo. The note with it: female, CD1, mouse, plasma, po, 20 mg/kg. Put shortly: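 Female CD1 mice and male beagle dogs received test compound orally in 0.5% methylcellulose:0.5% Tween-80 or intravenously in saline, both at 5 mL/kg. After oral dosing, plasma concentrations were measured at 30 min, 1 h, 3 h, 8 h and 24 h.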

Data set [1] has as its target T1, MST1 (Homo sapiens, UniProt Q13043).
T1 sequence (Q13043 1-487): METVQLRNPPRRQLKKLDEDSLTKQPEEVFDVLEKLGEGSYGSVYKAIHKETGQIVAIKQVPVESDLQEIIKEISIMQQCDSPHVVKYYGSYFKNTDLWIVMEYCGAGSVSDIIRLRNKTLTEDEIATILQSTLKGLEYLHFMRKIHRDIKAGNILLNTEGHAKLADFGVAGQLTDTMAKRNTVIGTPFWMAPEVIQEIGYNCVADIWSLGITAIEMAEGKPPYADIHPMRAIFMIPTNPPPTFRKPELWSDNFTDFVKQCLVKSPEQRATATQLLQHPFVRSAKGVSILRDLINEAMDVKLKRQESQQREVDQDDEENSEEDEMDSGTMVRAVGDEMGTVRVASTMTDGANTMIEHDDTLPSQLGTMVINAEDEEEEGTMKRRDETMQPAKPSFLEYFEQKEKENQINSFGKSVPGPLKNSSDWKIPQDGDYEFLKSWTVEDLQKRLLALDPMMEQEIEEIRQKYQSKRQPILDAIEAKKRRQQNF
The note with it: high-throughput MST1 inhibition screen ref 16, 17; cited from earlier work.

For data set [2], the target named is T1, MST1. Put plainly: MST1 inhibition. It counts as biochemical. The note with it: vs neratinib.
Another data set has as its target EGFR (Homo sapiens, UniProt P00533). The experiment in a line: EGFR inhibition. It counts as biochemical.
The next data set relates to MST1/2. Conditions: cited from earlier work.

Sequence of EGFR (P00533 25-1210): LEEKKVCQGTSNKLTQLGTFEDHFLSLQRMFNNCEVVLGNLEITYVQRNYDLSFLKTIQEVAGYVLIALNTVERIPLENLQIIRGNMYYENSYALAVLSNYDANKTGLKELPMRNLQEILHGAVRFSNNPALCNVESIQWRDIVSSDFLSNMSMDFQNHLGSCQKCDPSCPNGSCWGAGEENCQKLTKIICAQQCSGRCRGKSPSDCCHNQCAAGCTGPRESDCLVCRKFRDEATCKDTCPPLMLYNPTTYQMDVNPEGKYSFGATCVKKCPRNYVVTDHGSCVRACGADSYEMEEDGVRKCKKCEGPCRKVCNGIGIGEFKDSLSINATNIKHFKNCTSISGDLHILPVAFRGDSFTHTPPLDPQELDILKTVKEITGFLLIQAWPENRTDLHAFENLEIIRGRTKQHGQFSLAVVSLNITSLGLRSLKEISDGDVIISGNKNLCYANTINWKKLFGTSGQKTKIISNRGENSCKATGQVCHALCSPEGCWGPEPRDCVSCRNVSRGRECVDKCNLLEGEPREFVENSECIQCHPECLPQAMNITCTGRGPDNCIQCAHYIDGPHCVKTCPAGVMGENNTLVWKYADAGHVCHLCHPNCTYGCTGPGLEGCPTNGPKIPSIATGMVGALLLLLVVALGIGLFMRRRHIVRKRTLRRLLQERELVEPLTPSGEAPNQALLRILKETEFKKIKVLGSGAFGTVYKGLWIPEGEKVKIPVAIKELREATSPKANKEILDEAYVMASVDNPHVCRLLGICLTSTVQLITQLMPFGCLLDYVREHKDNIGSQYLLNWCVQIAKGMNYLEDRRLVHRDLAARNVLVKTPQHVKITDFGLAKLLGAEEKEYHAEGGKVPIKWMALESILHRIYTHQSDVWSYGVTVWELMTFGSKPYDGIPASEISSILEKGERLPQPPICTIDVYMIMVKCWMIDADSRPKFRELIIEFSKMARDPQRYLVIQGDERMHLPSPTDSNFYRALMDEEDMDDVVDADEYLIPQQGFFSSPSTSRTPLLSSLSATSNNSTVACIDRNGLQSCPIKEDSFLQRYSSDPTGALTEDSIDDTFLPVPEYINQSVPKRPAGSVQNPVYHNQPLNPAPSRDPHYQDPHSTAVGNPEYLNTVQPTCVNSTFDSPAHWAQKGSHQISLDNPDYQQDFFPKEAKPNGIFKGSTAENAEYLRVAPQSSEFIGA

Consider `CCOc1cc2ncc(C#N)c(Nc3ccc(OCc4ccccn4)c(Cl)c3)c2cc1NC(=O)/C=C/CN(C)C` [Neratinib], for which, in “Pharmacokinetics in mice”, the AUC(0-t) is 3120 ng·h/mL, the concentration peaked (Cmax) at 342 ± 152 ng/mL, the MRT worked out at 5.4 ± 1.3 h and the Tmax is 4 ± 3 h. For the same molecule, on MST1 [1], the “MST1 inhibitory activity (in words)” value is given as “high MST1 inhibitory activity”.

As to `CCOc1cc2ncc(C#N)c(Nc3ccc(OCc4ccccn4)c(Cl)c3)c2cc1NC(=O)CCCN(C)C` [mBNB885], on MST1 [2], the “MST1 activity (in words)” value is listed as “preserved MST1 activity”. The “fold reduction in potency toward EGFR / EGFR inhibition” value on EGFR (compared with preceding/parent compound) stood at 5 fold. The IC50 on EGFR (read-out: EGFR IC50) was found to be 1.42 nM.

As to XMU-MP-1, the “MST1/2 inhibition (in words)” value in the data set with MST1/2 is reported as “selective MST1/2 inhibition”.

These data come from PMC10962727 (PNAS Nexus, 2024).
